Data from ChEMBL document CHEMBL4706580, “4-Amino-1,2,4-triazole-3-thione-derived Schiff bases as metallo-β-lactamase inhibitors” (Eur J Med Chem, 2020).
Calls of active or inactive are those of the source. No cut-off for these calls is given here.

Key:
[1] = Inhibition of beta-lactamase L1 (unknown origin) expressed in Escherichia coli BL21(DE3) using nitrocefin as substrate by measuring substrate hydrolysis at 200 uM preincubated for 30 mins by spectrophotometric analysis
[2] = system: Escherichia coli; assay: Synergistic antibacterial activity against NDM-1 producing Escherichia coli assessed as MIC of meropenem at 32 ug/ml in presence of colistin by broth microdilution method; assay type: functional; settings: dose 32 µg/ml
In short: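 Broth microdilution per CLSI in Mueller-Hinton broth against a multidrug-resistant NDM-1-producing E. coli clinical isolate (SI-001M), inoculum 5 × 10⁴ CFU/well. […] Run in triplicate.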

[3] = Inhibition of beta-lactamase IMP-1 (unknown origin) expressed in Escherichia coli BL21(DE3) using imipenem as substrate by measuring substrate hydrolysis at 100 uM by spectrophotometric analysis
In short: (§1)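 Purified enzyme (overproduced in E. coli BL21(DE3), pET-9a; ion-exchange and gel filtration), 1-70 nM final. Reporter substrate 150 μM imipenem, read at 300 nm, 30 °C, 50 mM HEPES pH 7.5. Single-point screen at 100 or 200 μM; Ki from v0/vi vs [I] (0.5–1,000 μM final) assuming competitive inhibition, or Dixon plot. Triplicate.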

[4] = system: Escherichia coli; assay: Synergistic antibacterial activity against NDM-1 producing Escherichia coli assessed ass MIC of ceftazidime/avibactam at 32 ug/ml in presence of colistin by broth microdilution method; assay type: functional; settings: dose 32 µg/ml
[5] = system: Escherichia coli; assay: Synergistic antibacterial activity against NDM-1 producing Escherichia coli assessed as MIC of ceftazidime at 32 ug/ml by broth microdilution method; assay type: functional; settings: dose 32 µg/ml
[6] = Inhibition of beta-lactamase L1 (unknown origin) expressed in Escherichia coli BL21(DE3) using nitrocefin as substrate by measuring substrate hydrolysis at 100 uM preincubated for 30 mins by spectrophotometric analysis
In short: (§2)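 Enzyme 0.2–0.8 nM in 25 mM HEPES pH 7.5 with 50 μM ZnCl2 final, pre-incubated 30 min at 21 °C with inhibitor (100 μM screen). Nitrocefin 100 μM final, read at 482 nm, 30 °C. Residual activity vs three uninhibited samples; Ki (1–100 μM inhibitor) from Hanes linearization, competitive model. Triplicate.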

[7] = system: HeLa; assay: Cytotoxicity in human HeLa cells assessed as cell lysis upto 250 uM incubated for 72 hrs by membrane integrity assay; assay type: cell-based
[8] = system: Escherichia coli; assay: Synergistic antibacterial activity against NDM-1 producing Escherichia coli assessed as MIC of imipenem at 32 ug/ml in presence of colistin by broth microdilution method; assay type: functional; settings: dose 32 µg/ml
[9] = Inhibition of beta-lactamase NDM-1 (unknown origin) expressed in Escherichia coli LZ2310 assessed as potentiation of ceftazidime antibacterial activity by measuring ceftazidime induced diameter of inhibition zone at 80 uM incubated for 18 hrs by disk diffusion method (reference value: 15 mm)
In short: (§3)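 Efflux-deficient E. coli LZ2310 (NorE, MdfA, AcrA knocked out) carrying pLB-II with the cloned MBL gene. Mueller-Hinton, CLSI disk diffusion; antibiotic disks (30 µg cefoxitin for VIM-2, 10 µg ampicillin for VIM-4, 30 µg ceftazidime for NDM-1/IMP-1) loaded with inhibitor in DMSO (≤15 µL). Zone diameter after 18 h, 35 ± 1 °C; DMSO and 220 µg EDTA controls. Triplicate.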

[10] = Inhibition of beta-lactamase VIM4 (unknown origin) expressed in Escherichia coli BL21(DE3) using imipenem as substrate by measuring substrate hydrolysis by spectrophotometric analysis; in short: as §1
[11] = system: Escherichia coli; assay: Synergistic antibacterial activity against NDM-1 producing Escherichia coli assessed as MIC of imipenem at 32 ug/ml by broth microdilution method; assay type: functional; settings: dose 32 µg/ml
[12] = system: HeLa; assay: Cytotoxicity in human HeLa cells assessed as reduction in cell viability upto 250 uM incubated for 72 hrs by MTT assay; assay type: cell-based
[13] = Inhibition of beta-lactamase VIM2 (unknown origin) expressed in Escherichia coli BL21(DE3) using imipenem as substrate by measuring substrate hydrolysis at 100 uM by spectrophotometric analysis; in short: as §1
[14] = Inhibition of beta-lactamase VIM2 (unknown origin) expressed in Escherichia coli BL21(DE3) using imipenem as substrate by measuring substrate hydrolysis at 200 uM by spectrophotometric analysis; in short: as §1
[15] = Inhibition of beta-lactamase VIM-2 (unknown origin) expressed in Escherichia coli LZ2310 assessed as potentiation of cefoxitin antibacterial activity by measuring cefoxitin induced diameter of inhibition zone at 80 uM incubated for 18 hrs by disk diffusion method (reference value: 14 mm); in short: as §3
[16] = system: Escherichia coli; assay: Synergistic antibacterial activity against NDM-1 producing Escherichia coli assessed ass MIC of ceftazidime/avibactam at 32 ug/ml by broth microdilution method; assay type: functional; settings: dose 32 µg/ml
In short: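 MIC of ceftazidime-avibactam (avibactam fixed at 4 µg/mL) by CLSI broth microdilution in Mueller-Hinton broth. Used the NDM-1-producing multidrug-resistant E. coli clinical isolate SI-001M at 5 × 10⁴ CFU/well, with and without inhibitor at a fixed 32 µg/ml. No colistin added. Triplicate determinations.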

[17] = system: Escherichia coli; assay: Antibacterial activity against NDM-1 producing Escherichia coli in presence of colistin by broth microdilution method.; assay type: functional
[18] = Inhibition of beta-lactamase NDM1 (unknown origin) expressed in Escherichia coli BL21(DE3) using cefotaxime/nitrocefin as substrate by measuring substrate hydrolysis by spectrophotometric analysis
In short: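 His-tagged enzyme from E. coli BL21(DE3) pET-15b, affinity-purified, 1-70 nM final. Reporter substrate 120 μM cefotaxime (260 nm) or 100 μM nitrocefin (482 nm), 30 °C, 50 mM HEPES pH 7.5. Inhibitor 0.5–1,000 μM final; competitive Ki from v0/vi vs [I] slope or Dixon plot. Triplicate.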

[19] = system: Escherichia coli; assay: Synergistic antibacterial activity against NDM-1 producing Escherichia coli assessed as MIC of meropenem at 32 ug/ml by broth microdilution method; assay type: functional; settings: dose 32 µg/ml
[20] = system: HUVEC; assay: Cytotoxicity in human HUVEC cells assessed as reduction in cell viability upto 100 uM incubated for 72 hrs by MTT assay; assay type: cell-based
[21] = Inhibition of beta-lactamase IMP-1 (unknown origin) expressed in Escherichia coli BL21(DE3) using imipenem as substrate by measuring substrate hydrolysis at 200 uM by spectrophotometric analysis; in short: as §1
[22] = system: Escherichia coli; assay: Synergistic antibacterial activity against NDM-1 producing Escherichia coli assessed as MIC of ceftazidime at 32 ug/ml in presence of colistin by broth microdilution method; assay type: functional; settings: dose 32 µg/ml
[23] = Inhibition of beta-lactamase VIM-2 (unknown origin) expressed in Escherichia coli XL-1 assessed as potentiation of cefoxitin antibacterial activity by measuring cefoxitin induced diameter of inhibition zone at 120 uM incubated for 18 hrs by disk diffusion method (reference value: 8 mm)
In short: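 Wild-type efflux E. coli XL-1 Blue transformed with pLB-II-VIM-2. Mueller-Hinton disk diffusion per CLSI, 30 µg cefoxitin disks loaded with inhibitor dissolved in DMSO (≤15 µL). Growth-inhibition zone measured after 18 h at 35 ± 1 °C; DMSO negative and 220 µg EDTA positive controls. Triplicate.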

[24] = Inhibition of beta-lactamase IMP-1 (unknown origin) expressed in Escherichia coli BL21(DE3) using imipenem as substrate by measuring substrate hydrolysis by spectrophotometric analysis; in short: as §1
[25] = Inhibition of beta-lactamase IMP-1 (unknown origin) expressed in Escherichia coli LZ2310 assessed as potentiation of ceftazidime antibacterial activity by measuring ceftazidime induced diameter of inhibition zone at 40 uM incubated for 18 hrs by disk diffusion method (reference value: 9 mm); in short: as §3
[26] = Inhibition of beta-lactamase L1 (unknown origin) expressed in Escherichia coli BL21(DE3) using nitrocefin as substrate by measuring substrate hydrolysis preincubated for 30 mins by spectrophotometric analysis; in short: as §2
[27] = Inhibition of beta-lactamase VIM2 (unknown origin) expressed in Escherichia coli BL21(DE3) using imipenem as substrate by measuring substrate hydrolysis by spectrophotometric analysis; in short: as §1
[28] = Inhibition of beta-lactamase NDM-1 (unknown origin) expressed in Escherichia coli LZ2310 assessed as potentiation of ceftazidime antibacterial activity by measuring ceftazidime induced diameter of inhibition zone at 40 uM incubated for 18 hrs by disk diffusion method (reference value: 15 mm); in short: as §3
[29] = molecular target: Hydroxyacylglutathione hydrolase (Homo sapiens); assay: Inhibition of human Glyoxalase II expressed in Escherichia coli BL21 (DE3)
[30] = Inhibition of beta-lactamase CphA (unknown origin) expressed in Escherichia coli BL21(DE3) using imipenem as substrate by measuring substrate hydrolysis by spectrophotometric analysis
In short: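 Enzyme 0.2–0.8 nM in 15 mM cacodylate pH 6.5, no added zinc, pre-incubated 30 min at 21 °C with inhibitor (100 μM screen). Imipenem substrate added from 10 mM stock; hydrolysis at 300 nm, 30 °C. Residual activity vs three uninhibited samples; Ki (1–100 μM inhibitor) by Hanes linearization, competitive model. Triplicate.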

[31] = Inhibition of beta-lactamase VIM-2 (unknown origin) expressed in Escherichia coli LZ2310 assessed as potentiation of cefoxitin antibacterial activity by measuring cefoxitin induced diameter of inhibition zone at 120 uM incubated for 18 hrs by disk diffusion method (reference value: 14 mm); in short: as §3
[32] = Inhibition of beta-lactamase VIM-2 (unknown origin) expressed in Escherichia coli LZ2310 assessed as potentiation of cefoxitin antibacterial activity by measuring cefoxitin induced diameter of inhibition zone at 40 uM incubated for 18 hrs by disk diffusion method (reference value: 14 mm); in short: as §3

| SMILES | MIC [5] [µg/mL] | inhibition [6] | Ki [10] [µM] | MIC [11] [µg/mL] | inhibition [13] | MIC [16] [µg/mL] | MIC [17] [µg/mL] | Ki [18] [nM] | MIC [19] [µg/mL] | Ki [24] [µM] | further results |
| --- | --- | --- | --- | --- | --- | --- | --- | --- | --- | --- | --- |
| Oc1ccc(/C=N/n2c(-c3ccc(-c4ccccc4)cc3)n[nH]c2=S)c(O)c1 | > 256 | inactive | 2 | 8 | inactive | > 256 | > 256 | 1800 | 16 | – | inhibition [1]: inactive; MIC [2]: 8 µg/mL; inhibition [3]: inactive; MIC [4]: 4 µg/mL; Activity [7]: Non-Toxic; MIC [8]: 4 µg/mL; inhibition zone (IZ) [9]: 15 mm; Activity [12]: Non-Toxic; inhibition [14]: inactive; inhibition zone (IZ) [15]: 14 mm; Activity [20]: Non-Toxic; inhibition [21]: inactive; MIC [22]: > 256 µg/mL |
| Oc1ccc(/C=N/n2c(-c3cccc(C(F)(F)F)c3)n[nH]c2=S)c(O)c1 | – | 15% | 3.5 | – | 53% | – | – | 32500 | – | 66.2 | inhibition zone (IZ) [23]: 12 mm |
| O=C(O)c1ccccc1/C=N/n1c(Cc2ccc3ccccc3c2)n[nH]c1=S | > 256 | – | 5 | 8 | – | > 256 | > 256 | 1700 | 64 | 34.4 | inhibition zone (IZ) [25]: 9 mm; Ki [26]: 500 nM; Ki [27]: 2400 nM; inhibition zone (IZ) [28]: 15 mm; IC50 [29]: 30 µM; Ki [30]: 15 µM; inhibition zone (IZ) [31]: 16 mm; inhibition zone (IZ) [32]: 14 mm |
